Source: ChEMBL document CHEMBL5046221, “Identification of Pyrimidine-Based Lead Compounds for Understudied Kinases Implicated in Driving Neurodegeneration” (J Med Chem, 2022)
Active and inactive are the calls of the source. No cut-off for these calls is given here.

Legend:
[1] = Effective permeability in PBS at 7.4 incubated for 5 hrs by PAMPA analysis; format: ADME; settings: pH 7.4, 5 h
Procedure, shortened: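 PAMPA: DMSO stocks were diluted in PBS pH 7.4 and placed in the donor compartment, with PBS pH 7.4 in the acceptor, for 5 h. Both compartments were quantified by CLND against a calibration curve, with background nitrogen correction. Effective permeability was calculated from donor and acceptor concentrations using measured rather than assumed solubility.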

[2] = target: Non-receptor tyrosine-protein kinase TYK2 (Homo sapiens, UniProt P29597); experiment: Inhibition of human TYK2 (875 to end residues) using GGMEDIYFEFMGGKKK as substrate measured after 40 mins in presence of [gamma33P]ATP by radiometric scintillation counting method
Procedure, shortened: (§1)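 Eurofins radiometric enzymatic assay with ATP at Km for each kinase. IC50 was derived from a 9-point dose–response curve run in duplicate.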

[3] = target: T1, MAP/microtubule affinity-regulating kinase 3 (Homo sapiens, UniProt P27448); experiment: Displacement of tracer K9 from NLuc fused MARK3 (unknown origin) expressed in HEK293 cells by NanoBRET assay; format: cell-based
Target sequence in this assay (P27448 whole entry, the tested form may be a part): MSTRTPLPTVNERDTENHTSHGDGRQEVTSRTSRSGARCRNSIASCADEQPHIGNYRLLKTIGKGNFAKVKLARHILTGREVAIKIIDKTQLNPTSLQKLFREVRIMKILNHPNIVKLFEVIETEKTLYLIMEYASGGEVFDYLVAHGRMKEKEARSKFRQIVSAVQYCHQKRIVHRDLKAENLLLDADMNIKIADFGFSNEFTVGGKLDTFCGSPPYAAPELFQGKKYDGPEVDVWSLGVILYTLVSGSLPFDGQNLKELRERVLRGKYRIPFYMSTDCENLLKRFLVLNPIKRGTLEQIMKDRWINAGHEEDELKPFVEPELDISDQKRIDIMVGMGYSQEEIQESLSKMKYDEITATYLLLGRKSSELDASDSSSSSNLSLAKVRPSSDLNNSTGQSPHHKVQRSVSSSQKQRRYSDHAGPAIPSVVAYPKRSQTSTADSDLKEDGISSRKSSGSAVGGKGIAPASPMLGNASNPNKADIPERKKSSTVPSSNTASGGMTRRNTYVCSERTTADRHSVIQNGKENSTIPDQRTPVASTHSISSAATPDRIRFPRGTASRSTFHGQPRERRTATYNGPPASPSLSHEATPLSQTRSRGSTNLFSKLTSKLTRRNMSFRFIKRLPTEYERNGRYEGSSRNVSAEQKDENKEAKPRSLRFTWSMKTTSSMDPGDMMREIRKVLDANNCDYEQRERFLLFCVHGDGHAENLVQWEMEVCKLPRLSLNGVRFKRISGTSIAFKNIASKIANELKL

[4] = target: Serine/threonine-protein kinase SIK2 (Homo sapiens, UniProt Q9H0K1); experiment: Inhibition of recombinant human SIK2 (1 to 276 residues) using KKKVSRSGLYRSPSMPENLNRPR as substrate measured after 40 mins in presence of [gamma33P]ATP by radiometric scintillation counting method
Procedure, shortened: (§2)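 Eurofins radiometric kinase assay run at ATP equal to Km for each kinase. 9-point dose–response in duplicate gives the IC50.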

[5] = target: T2, Serine/threonine-protein kinase TBK1 (Homo sapiens, UniProt Q9UHD2); experiment: Displacement of tracer K5 from NLuc fused TBK1 (unknown origin) expressed in HEK293 cells by NanoBRET assay; format: cell-based
T2 sequence (Q9UHD2 whole entry): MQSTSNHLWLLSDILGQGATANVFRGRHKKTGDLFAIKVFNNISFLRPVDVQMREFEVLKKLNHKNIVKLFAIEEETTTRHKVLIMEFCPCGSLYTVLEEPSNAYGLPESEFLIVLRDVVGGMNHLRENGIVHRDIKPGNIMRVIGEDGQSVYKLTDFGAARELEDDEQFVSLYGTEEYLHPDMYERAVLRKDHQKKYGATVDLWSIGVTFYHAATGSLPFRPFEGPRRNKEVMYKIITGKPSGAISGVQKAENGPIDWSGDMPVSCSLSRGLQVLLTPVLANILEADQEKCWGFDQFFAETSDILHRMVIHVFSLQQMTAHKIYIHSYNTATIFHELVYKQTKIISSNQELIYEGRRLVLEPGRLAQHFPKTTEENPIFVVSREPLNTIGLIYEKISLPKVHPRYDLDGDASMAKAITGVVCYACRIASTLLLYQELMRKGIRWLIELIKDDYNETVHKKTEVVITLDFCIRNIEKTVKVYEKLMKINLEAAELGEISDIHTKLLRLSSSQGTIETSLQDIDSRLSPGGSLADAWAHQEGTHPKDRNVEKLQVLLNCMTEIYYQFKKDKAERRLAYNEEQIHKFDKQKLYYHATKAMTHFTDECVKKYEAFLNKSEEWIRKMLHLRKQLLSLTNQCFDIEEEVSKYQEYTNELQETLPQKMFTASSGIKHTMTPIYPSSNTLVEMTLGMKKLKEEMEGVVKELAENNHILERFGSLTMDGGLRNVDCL
Procedure, shortened: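 HEK293 cells grown in DMEM with 10% FBS at 37 °C, 5% CO2. NanoBRET assay run in dose–response per manufacturer's protocol with tracer K-5 at 0.5 μM. SEM calculated for assays run more than once.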

[6] = target: BMP-2-inducible protein kinase (Homo sapiens, UniProt Q9NSY1); experiment: Residual activity of human BMP2K at 1 uM using peptide as substrate incubated for 120 mins in presence of [gamma-33P-ATP] by radiometric scintillation assay relative to control
[7] = Kinetic solubility of compound in PBS at pH 7.4 incubated for 24 hrs by chemiluminscent nitrogen detection method; format: physicochemical; settings: buffer, pH 7.4, 24 h
Procedure, shortened: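 Filtrates were quantified by total chemiluminescent nitrogen determination against a calibration curve, with correction for background nitrogen from DMSO and medium.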

[8] = target: MAP kinase-interacting serine/threonine-protein kinase 2 (Homo sapiens, UniProt Q9HBH9); experiment: Inhibition of full length recombinant human MKNK2 using myelin basic protein as substrate incubated for 40 mins in presence of [gamma-33P-ATP] by radiometric scintillation assay; procedure, shortened: as §2
[9] = target: T3, Serine/threonine-protein kinase 17A (Homo sapiens, UniProt Q9UEE5); experiment: Displacement of tracer K9 from NLuc fused DRAK1 (unknown origin) expressed in HEK293 cells by NanoBRET assay; format: cell-based
T3 sequence (Q9UEE5 whole entry): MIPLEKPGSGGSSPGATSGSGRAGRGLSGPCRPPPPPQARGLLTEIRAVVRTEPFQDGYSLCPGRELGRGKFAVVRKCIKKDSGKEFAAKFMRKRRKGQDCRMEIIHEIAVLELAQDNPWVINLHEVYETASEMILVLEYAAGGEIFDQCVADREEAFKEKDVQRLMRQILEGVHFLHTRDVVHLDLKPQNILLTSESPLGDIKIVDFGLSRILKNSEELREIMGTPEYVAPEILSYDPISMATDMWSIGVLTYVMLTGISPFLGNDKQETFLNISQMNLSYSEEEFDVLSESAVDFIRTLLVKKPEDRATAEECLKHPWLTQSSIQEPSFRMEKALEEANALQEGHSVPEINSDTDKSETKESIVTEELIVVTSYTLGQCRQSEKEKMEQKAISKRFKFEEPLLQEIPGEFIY

[10] = target: Serine/threonine-protein kinase 17B (Homo sapiens, UniProt O94768); experiment: (§3) Inhibition of recombinant human DRAK2 using KKRPQRRYSNVF as substrate after 120 mins in presence of [gamma-33ATP] by scintillation counting based radiometry assay; procedure, shortened: as §1
[11] = target: T4, MAP/microtubule affinity-regulating kinase 4 (Homo sapiens, UniProt Q96L34); experiment: Displacement of tracer K5 from NLuc fused MARK4 (unknown origin) expressed in HEK293 cells by NanoBRET assay; format: cell-based
T4 sequence (Q96L34 whole entry): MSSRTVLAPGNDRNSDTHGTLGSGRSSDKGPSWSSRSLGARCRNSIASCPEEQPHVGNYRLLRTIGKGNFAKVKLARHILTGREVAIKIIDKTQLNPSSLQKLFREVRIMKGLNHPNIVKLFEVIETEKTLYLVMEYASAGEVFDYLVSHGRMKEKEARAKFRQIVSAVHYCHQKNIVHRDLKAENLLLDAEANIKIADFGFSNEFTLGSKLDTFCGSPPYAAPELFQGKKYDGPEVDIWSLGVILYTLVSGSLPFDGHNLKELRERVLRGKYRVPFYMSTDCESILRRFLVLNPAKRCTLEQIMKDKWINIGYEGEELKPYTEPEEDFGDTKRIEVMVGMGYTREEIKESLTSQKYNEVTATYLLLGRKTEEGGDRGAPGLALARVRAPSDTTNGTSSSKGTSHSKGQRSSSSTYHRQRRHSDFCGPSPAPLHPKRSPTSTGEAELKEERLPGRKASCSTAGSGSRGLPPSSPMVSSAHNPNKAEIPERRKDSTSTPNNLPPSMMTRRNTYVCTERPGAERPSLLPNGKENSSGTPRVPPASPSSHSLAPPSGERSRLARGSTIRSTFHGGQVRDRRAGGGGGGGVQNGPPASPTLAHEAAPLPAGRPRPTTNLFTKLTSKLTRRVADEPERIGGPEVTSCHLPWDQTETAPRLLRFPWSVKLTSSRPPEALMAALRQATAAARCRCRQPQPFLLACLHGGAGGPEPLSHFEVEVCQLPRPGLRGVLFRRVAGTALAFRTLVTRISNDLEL

[12] = target: AP2-associated protein kinase 1 (Homo sapiens, UniProt Q2M2I8); experiment: Inhibition of human AAK1 using peptide as substrate incubated for 120 mins in presence of [gamma-33ATP] by scintillation counting based radiometry assay; procedure, shortened: as §2
[13] = target: T3, Serine/threonine-protein kinase 17A; experiment: (§4) Inhibition of recombinant human DRAK1 using KKLNRTLSFAEPG as substrate after 40 mins in presence of [gamma-33ATP] by scintillation counting based radiometry assay; procedure, shortened: as §2
[14] = target: T5, MAP/microtubule affinity-regulating kinase 4 (Homo sapiens) (UniProt Q96L34); experiment: Inhibition of recombinant full length human MARK4 using KKKVSRSGLYRSPSMPENLNRPR as substrate incubated for 40 mins in presence of [gamma-33ATP] by scintillation counting based radiometry assay; procedure, shortened: as §1
T5 sequence (whole entry): T4 sequence (Q96L34 whole entry)

[15] = target: NUAK family SNF1-like kinase 1 (Homo sapiens) (UniProt O60285); experiment: Inhibition of recombinant human ARK5 (2 to end residues) using KKKVSRSGLYRSPSMPENLNRPR as substrate incubated for 40 mins in presence of [gamma-33ATP] by scintillation counting based radiometry assay; procedure, shortened: as §1
[16] = target: T1, MAP/microtubule affinity-regulating kinase 3; experiment: Inhibition of recombinant full length human MARK3 using KKKVSRSGLYRSP as substrate incubated for 40 mins in presence of [gamma-33ATP] by scintillation counting based radiometry assay; procedure, shortened: as §1
Target sequence in this assay (P27448 whole entry, looked up, the tested form may be a part): as the sequence (P27448 whole entry, the tested form may be a part) above

[17] = target: Mitogen-activated protein kinase kinase kinase 9 (Homo sapiens) (UniProt P80192); experiment: Inhibition of recombinant human MLK1 (134 to 414 residues) using casein as substrate incubated for 40 mins in presence of [gamma-33ATP by scintillation counting based radiometry assay; procedure, shortened: as §1
[18] = target: Serine/threonine-protein kinase MARK1 (Homo sapiens) (UniProt Q9P0L2); experiment: Inhibition of recombinant human MARK1 (2 to end residues) using KKKVSRSGLYRSPSMPENLNRPR as substrate incubated for 40 mins in presence of [gamma-33ATP] by scintillation counting based radiometry assay; procedure, shortened: as §1
[19] = target: T6, Serine/threonine-protein kinase 17B (Homo sapiens) (UniProt O94768); experiment: as §3; procedure, shortened: as §1
T6 sequence (whole entry): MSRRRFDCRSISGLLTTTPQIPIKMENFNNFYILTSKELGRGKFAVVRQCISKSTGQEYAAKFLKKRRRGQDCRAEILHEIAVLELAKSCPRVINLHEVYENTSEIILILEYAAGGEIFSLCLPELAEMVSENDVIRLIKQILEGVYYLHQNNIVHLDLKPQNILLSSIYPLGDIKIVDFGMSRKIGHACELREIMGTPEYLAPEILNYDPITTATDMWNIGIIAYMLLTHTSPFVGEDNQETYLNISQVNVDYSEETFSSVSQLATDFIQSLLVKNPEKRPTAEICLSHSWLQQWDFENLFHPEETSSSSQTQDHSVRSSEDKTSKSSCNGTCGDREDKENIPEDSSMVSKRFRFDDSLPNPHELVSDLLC

[20] = target: T7, Serine/threonine-protein kinase 17A (Homo sapiens) (UniProt Q9UEE5); experiment: as §4; procedure, shortened: as §2
T7 sequence (whole entry): T3 sequence (Q9UEE5 whole entry)

Chain of Serine/threonine-protein kinase MARK1 (Homo sapiens) (Q9P0L2 whole entry, looked up): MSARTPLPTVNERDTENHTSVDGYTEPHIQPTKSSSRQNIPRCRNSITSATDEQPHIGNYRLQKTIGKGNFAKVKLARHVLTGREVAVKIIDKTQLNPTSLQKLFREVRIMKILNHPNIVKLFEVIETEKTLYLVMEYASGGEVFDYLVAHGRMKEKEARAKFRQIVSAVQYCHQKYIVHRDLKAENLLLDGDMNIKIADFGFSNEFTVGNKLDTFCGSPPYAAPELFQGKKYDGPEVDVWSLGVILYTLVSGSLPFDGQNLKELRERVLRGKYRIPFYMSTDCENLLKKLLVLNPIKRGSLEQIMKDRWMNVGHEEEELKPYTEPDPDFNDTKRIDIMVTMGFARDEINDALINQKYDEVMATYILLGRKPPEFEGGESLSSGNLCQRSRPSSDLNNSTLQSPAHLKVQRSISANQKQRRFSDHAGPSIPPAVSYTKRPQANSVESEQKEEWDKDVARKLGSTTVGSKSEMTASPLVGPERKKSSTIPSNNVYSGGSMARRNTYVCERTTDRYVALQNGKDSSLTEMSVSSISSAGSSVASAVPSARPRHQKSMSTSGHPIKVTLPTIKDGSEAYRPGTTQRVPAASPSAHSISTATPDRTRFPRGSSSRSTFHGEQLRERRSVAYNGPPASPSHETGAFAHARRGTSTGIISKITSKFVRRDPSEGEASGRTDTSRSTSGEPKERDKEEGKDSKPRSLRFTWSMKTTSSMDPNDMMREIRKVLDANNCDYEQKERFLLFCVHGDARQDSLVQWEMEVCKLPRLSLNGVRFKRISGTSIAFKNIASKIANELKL
Chain of NUAK family SNF1-like kinase 1 (Homo sapiens) (O60285 whole entry): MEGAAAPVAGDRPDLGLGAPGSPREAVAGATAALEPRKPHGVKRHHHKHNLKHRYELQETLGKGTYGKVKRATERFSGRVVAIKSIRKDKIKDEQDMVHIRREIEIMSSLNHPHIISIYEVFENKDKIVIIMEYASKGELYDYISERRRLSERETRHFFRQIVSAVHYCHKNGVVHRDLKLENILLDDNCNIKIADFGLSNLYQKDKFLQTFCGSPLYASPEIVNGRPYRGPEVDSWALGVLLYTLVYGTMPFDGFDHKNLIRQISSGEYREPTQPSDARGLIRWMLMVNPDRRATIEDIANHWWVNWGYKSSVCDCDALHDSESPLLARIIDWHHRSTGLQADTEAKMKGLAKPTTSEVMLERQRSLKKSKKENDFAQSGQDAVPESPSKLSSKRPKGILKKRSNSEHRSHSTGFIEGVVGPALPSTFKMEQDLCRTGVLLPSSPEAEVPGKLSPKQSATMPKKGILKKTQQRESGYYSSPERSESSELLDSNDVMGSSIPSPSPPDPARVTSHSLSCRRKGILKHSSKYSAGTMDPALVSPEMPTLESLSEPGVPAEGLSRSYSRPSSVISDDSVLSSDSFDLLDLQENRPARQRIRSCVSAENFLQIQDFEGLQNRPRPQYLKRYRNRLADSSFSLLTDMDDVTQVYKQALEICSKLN
Chain of BMP-2-inducible protein kinase (Q9NSY1 whole entry, looked up): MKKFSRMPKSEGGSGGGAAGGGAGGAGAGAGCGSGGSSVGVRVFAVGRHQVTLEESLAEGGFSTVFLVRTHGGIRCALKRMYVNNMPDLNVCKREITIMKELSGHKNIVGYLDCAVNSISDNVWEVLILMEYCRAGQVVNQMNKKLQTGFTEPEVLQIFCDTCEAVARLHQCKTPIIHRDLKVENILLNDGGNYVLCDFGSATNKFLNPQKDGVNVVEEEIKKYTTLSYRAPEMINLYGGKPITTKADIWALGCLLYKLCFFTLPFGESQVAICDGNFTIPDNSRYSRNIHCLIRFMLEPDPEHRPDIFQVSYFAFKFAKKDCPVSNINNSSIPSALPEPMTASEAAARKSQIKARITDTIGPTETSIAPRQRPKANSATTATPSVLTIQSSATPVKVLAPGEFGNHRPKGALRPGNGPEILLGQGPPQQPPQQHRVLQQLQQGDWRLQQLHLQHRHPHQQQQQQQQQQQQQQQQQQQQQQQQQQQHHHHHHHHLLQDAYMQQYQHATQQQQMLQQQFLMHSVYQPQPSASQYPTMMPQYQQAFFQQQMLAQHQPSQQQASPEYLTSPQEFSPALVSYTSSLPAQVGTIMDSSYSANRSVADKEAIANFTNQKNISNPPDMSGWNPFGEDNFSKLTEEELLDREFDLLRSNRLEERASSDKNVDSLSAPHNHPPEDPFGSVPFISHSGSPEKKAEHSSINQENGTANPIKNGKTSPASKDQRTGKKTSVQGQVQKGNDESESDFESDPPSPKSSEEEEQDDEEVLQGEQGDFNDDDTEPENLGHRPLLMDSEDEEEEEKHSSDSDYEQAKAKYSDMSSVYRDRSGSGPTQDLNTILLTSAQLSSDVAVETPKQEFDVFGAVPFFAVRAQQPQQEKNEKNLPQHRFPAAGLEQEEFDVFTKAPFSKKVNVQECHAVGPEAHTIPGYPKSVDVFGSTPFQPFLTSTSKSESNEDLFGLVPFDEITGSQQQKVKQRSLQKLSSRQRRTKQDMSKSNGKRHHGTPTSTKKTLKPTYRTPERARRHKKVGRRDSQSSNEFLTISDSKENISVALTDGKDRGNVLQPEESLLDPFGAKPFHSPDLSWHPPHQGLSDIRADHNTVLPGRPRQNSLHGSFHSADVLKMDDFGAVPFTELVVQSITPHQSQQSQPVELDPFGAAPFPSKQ
Chain of Non-receptor tyrosine-protein kinase TYK2 (P29597 whole entry): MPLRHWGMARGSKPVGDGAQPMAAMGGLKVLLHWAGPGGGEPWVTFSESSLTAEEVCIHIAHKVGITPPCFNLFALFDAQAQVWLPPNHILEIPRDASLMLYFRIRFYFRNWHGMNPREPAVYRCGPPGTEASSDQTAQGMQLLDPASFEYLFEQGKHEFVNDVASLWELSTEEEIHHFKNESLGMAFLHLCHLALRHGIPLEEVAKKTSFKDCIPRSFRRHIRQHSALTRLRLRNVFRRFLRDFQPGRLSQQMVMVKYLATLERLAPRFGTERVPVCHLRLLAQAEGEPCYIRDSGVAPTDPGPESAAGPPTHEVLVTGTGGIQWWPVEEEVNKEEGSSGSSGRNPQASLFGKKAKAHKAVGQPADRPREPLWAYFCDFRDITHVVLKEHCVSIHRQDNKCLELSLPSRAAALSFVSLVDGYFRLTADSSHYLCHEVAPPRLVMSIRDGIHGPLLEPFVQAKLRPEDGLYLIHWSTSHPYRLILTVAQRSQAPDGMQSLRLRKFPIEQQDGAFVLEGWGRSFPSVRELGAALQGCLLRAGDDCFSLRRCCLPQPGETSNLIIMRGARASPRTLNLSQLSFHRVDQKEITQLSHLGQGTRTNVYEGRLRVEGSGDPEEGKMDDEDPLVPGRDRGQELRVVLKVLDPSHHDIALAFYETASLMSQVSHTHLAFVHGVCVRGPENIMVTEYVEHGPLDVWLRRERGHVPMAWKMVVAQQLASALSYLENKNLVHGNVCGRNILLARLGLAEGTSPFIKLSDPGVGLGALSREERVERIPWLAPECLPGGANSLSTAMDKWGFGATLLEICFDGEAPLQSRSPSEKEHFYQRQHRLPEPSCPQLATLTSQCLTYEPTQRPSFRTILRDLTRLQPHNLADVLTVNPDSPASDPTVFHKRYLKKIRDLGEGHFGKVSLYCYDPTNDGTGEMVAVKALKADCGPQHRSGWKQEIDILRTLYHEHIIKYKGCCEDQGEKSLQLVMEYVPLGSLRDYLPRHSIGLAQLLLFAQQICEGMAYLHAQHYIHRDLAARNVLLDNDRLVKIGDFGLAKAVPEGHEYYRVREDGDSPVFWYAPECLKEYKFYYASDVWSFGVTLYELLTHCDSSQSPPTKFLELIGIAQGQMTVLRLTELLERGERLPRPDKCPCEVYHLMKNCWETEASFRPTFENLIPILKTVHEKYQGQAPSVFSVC
Chain of MAP kinase-interacting serine/threonine-protein kinase 2 (Q9HBH9 whole entry, the tested form may be a part): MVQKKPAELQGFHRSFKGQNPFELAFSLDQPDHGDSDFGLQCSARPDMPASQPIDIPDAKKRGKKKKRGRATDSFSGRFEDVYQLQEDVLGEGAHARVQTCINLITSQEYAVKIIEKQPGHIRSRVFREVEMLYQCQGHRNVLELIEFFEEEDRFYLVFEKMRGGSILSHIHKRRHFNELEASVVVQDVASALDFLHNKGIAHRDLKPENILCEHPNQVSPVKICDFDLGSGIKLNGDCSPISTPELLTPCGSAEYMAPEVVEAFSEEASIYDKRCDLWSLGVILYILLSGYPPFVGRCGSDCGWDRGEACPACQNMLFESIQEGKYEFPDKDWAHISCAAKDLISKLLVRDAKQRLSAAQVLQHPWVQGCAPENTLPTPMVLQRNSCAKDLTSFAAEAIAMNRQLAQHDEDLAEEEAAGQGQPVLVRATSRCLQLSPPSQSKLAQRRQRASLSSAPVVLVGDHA

SMILES: O=C(NCCCNc1ccnc(Nc2cccc(NC(=O)N3CCCC3)c2)n1)C1CCC1
- Peff [1]: 8.24 10^-8cm/s
- IC50 [2]: 0.72 µM
- IC50 [3]: > 10 µM
- IC50 [4]: 0.481 µM
- IC50 [5]: > 10 µM
- % control [6]: 56%
- Kinetic solubility [7]: 169 µM
- IC50 [8]: 0.769 µM
- IC50 [9]: 2.31 µM
- IC50 [10]: 0.161 µM
- IC50 [11]: > 10 µM
- IC50 [12]: 0.39 µM
- IC50 [13]: 0.325 µM

SMILES: c1cc(CN2CCOCC2)cc(Nc2ncc(C3CC3)c(NCCc3c[nH]cn3)n2)c1
- Peff [1]: 5.61 10^-7 cm/s
- IC50 [3]: 4.01 µM
- IC50 [5]: > 10 µM
- Kinetic_solubility [7]: 173.6 µM
- IC50 [9]: 3.62 µM
- inhibition [14]: Active
- inhibition [15]: Active
- IC50 [11]: 0.808 µM
- inhibition [16]: Active
- inhibition [17]: Active
- inhibition [18]: Active

SMILES: Cc1nn(CC(F)(F)F)cc1Nc1ncc(Br)c(NCCCNC(=O)C2CCC2)n1
- Peff [1]: 3.73 10^-6 cm/s
- IC50 [3]: > 10 µM
- IC50 [5]: 0.321 µM
- Kinetic solubility [7]: 40.3 µM
- IC50 [9]: 0.126 µM
- inhibition [19]: Active
- IC50 [11]: 3.54 µM
- inhibition [12]: Active
- inhibition [20]: Active
- inhibition [18]: Active
